Kir21 block: Kir2.1 (mouse) channel inhibition; 310,000 compounds, 0.85% hits; HEK293-Kir2.1, FluxOR thallium flux fluorescence; active compounds read low; P35561; B-score at 10 µM;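 active = fluorescence ratio B-score at or below minus 3 SD of library scores, with starting-brightness B-score within 2 SD, cut at about -4.2 in these data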;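 note: channel flux triggered by added potassium and thallium sulfate stimulus; B-score of peak minus minimum fluorescence over baseline after thallium stimulus; more negative B-score means stronger Kir2.1 block with less thallium influx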
KCNK9 inh: human KCNK9 channel inhibition | Q9NPC2 | HEK293 KCNK9, FluxOR thallium flux fluorescence; active compounds read low | B-score at 10 µM | 310,000 compounds, 1.2% hits | AID 488922;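 active = ratio B-score over 3 SD below the library mean, with starting fluorescence within 5 SD of its mean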;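 note: negative B-score means less thallium flux so channel inhibition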
Target sequence (Q9NPC2 whole entry, looked up): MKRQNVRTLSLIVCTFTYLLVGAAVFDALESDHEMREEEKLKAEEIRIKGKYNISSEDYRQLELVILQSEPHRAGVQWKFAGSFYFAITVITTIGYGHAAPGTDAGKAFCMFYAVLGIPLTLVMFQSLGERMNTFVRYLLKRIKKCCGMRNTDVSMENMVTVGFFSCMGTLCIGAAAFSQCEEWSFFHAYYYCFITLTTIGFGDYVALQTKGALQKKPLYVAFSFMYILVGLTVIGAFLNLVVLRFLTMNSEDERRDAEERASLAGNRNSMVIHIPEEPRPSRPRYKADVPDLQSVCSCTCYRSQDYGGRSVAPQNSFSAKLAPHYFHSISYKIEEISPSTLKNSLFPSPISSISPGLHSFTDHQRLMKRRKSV
KCNK3 block: human KCNK3 channel inhibition, primary screen | O14649 | 340,000 compounds, 0.84% hits | CHO-KCNK3 thallium flux, FluxOR fluorescence; active compounds read low | B-score at 10 µM | AID 602410;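 active = B-score under library mean minus 4 SD, starting fluorescence ratio at most library mean plus 5 SD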;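 note: more negative B-score means stronger inhibition of thallium flux through KCNK3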
KCNQ1 act: potentiators or activators of human KCNQ1 potassium channel. P51787. CHO-K1 KCNQ1, thallium flux FluxOR fluorescence; active compounds read high. B-score at 10 µM. 310,000 compounds, 0.35% hits;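 active = fluorescence ratio B-score, a plate-corrected score, at least three library SD, with initial intensity B-score within 5 SD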
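System: Stable KCNQ1 CHO-K1 line | Incubation: 90 min dye loading and 20 min compound exposure, both at room temperature | Measure: Ratio B score | Medium: Assay buffer for compound exposure, DMSO matched across wells | Compound dosing: Single-concentration screen | Probe or stimulus: K+/Tl+ depolarizing stimulus | Measured by: Kinetic FluxOR fluorescence, 10 s baseline plus 110 s post-stimulus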
KCNQ1 block: inhibitors of human KCNQ1 potassium channel | CHO-K1 KCNQ1, FluxOR thallium flux fluorescence; active compounds read high | 310,000 compounds, 1.3% hits | AID 2642 | B-score at 10 µM;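 active = compounds whose thallium flux B-score, printed positive for inhibition, exceeds three library SD while starting fluorescence stays within three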;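 note: channel opened by potassium depolarization with thallium stimulus after 20 min compound exposure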
hERG rescue: hERG (human) protection from proarrhythmic block; activation (rescue from dofetilide block), less the hit threshold, % at 10 µM; AID 1511; CHO-hERG, FluxOR thallium flux, dofetilide IC70 present; 310,000 compounds, 0.51% hits;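 active = activation above the mean of controls blocked by dofetilide plus 5 SD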;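 note: thallium influx through hERG after potassium depolarization seen as dye fluorescence rise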
* = called active by the depositor; i = inactive; nt = not tested or not shown. Sampled rows, rich in hits. Any-hit rate of the full collection: about 3.7%.

SMILES	Kir21 block	KCNK9 inh	KCNK3 block	KCNQ1 act	KCNQ1 block	hERG rescue
N=c1n(CCO)c2ccccc2n1CCOc1ccc(Cl)cc1Cl	-4.4*	i	i	i	i	-8
O=c1c2ccccc2nc(SCc2nnc(-c3ccccc3Br)o2)n1Cc1ccco1	-0.16	i	i	i	i	-5
CCN1CCN(CCCOc2ccc(-c3ccccc3)cc2)CC1	-4.7*	i	nt	i	i	-16
Cc1cc(O)cc(=O)n1CCc1ccccc1	0.96	i	i	i	i	-8
O=C(c1cccc(S(=O)(=O)N2CCc3ccccc32)c1)N1CCc2ccccc2C1	nt	nt	-9.4*	nt	nt	nt
CCOc1ccc(OCC)c(NC(=O)CN2CCN(c3cc(C)ccc3C)CC2)c1	-0.06	i	i	i	6*	-11
COc1ccccc1C=NN=C(NN=Cc1ccccc1OC)NN=Cc1ccccc1OC	nt	nt	-11*	nt	nt	nt
CCc1ccc(-c2nc(CS(=O)CC(=O)NCc3ccc4c(c3)OCO4)c(C)o2)cc1 (configuration not stated)	2	i	i	i	i	-6
CCOC(=O)C(C)On1c(-c2ccc(Cl)cc2)nc2ccc([N+](=O)[O-])cc21 (configuration not stated)	0.57	i	i	i	9*	-2
O=C(NC(=S)Nc1ccc(CN2CCOCC2)cc1)c1ccc(-c2cccc(Cl)c2)o1	3.1	i	i	20*	i	-3
CNC(=O)NCC12CC3CC(CC(C3)C1)C2	-1.9	i	i	i	i	5.1*
Cc1ccc(NC(=O)CN(C)C(=O)COC(=O)c2nc3nccc(C)n3n2)cc1	nt	nt	i	nt	nt	nt
CCCN(CCC)C(=O)C(c1ccccc1)C1(O)CCCCC1 (configuration not stated)	nt	nt	-8.9*	nt	nt	nt
CSCCC(NC(=O)c1ccccc1Cl)C(=O)N1CCN(C(c2ccccc2)c2ccccc2)CC1 (configuration not stated)	-4.7*	i	i	i	i	-6
O=C1Nc2cc(C(=O)NCCN3CCCCCC3)ccc2S/C1=C\c1ccccc1	-4.9*	i	i	i	i	-28
O=C(O)CCS(=O)(=O)c1nc(-c2cccs2)cc(C(F)(F)F)n1	-1.2	i	i	i	i	-9
CCCCn1c(CCC)nc([N+](=O)[O-])c1Sc1ccc(Cl)cn1	-4.8*	i	i	i	i	-12
Cc1cc(C)c(S(=O)(=O)NCc2ccc3c(c2)OCO3)cc1C	-4.3*	i	i	i	i	-7
O=C(c1cnccn1)N1CCCC(N2CCN(c3cccc(Cl)c3)CC2)C1 (configuration not stated)	-1.1	i	i	i	i	-7
CCN(c1nc(C)cc(OC)n1)S(=O)(=O)c1ccccc1	-6.6*	i	i	i	i	-7
CN(C)C(=O)c1ccc(NC(=O)CSc2nnc(-c3cccs3)n2N)cc1	nt	nt	i	nt	nt	nt
CC1CCN(C(=S)NC(=O)c2cccc([N+](=O)[O-])c2)CC1	2	i	i	9*	i	13*
CCOC(=O)c1ccc(Oc2nc(NC(C)(C)C)nc(N(C)C)n2)cc1	0.17	i	i	27*	i	-2
CCCOC(=S)NC(=O)c1sc2ccccc2c1Cl	0.2	i	i	49*	i	15*
Cc1ccc(S(=O)(=O)N2CCN(C(=O)c3ccc(COc4ccccc4)o3)CC2)cc1	nt	nt	i	nt	nt	nt
SMILES	Kir21 block	KCNK9 inh	KCNK3 block	KCNQ1 act	KCNQ1 block	hERG rescue
CSCCC(NC(=O)COc1ccccc1)C(=O)N1CCCC(C)C1 (configuration not stated)	-0.39	i	i	i	i	-12
Cc1ccc(C(=O)Nc2ccc(N3CCOCC3)nc2)cc1	0.03	i	i	i	i	-10
CCc1ccc(NC(=O)C2CCN(S(=O)(=O)c3c(C)noc3/C=C/N(C)C)CC2)cc1	0.2	i	i	i	i	-5
COc1ccc(/C=N\NC(=O)c2ccc(-c3ccccc3)cc2)cc1COC(C)=O	-0.87	i	i	i	i	-11
O=C(Nc1ccc2c(c1)OCCO2)c1c[nH]c(=O)n(-c2ccc(F)c(Cl)c2)c1=O	-0.05	i	i	i	i	-8
COC(=O)C1=C(C)N(Cc2ccccc2)C(=NCCCCO)N[C@H]1c1ccccc1	-4.6*	i	nt	i	i	-4
CCOC(=O)CSC1=NC(=O)/C(=C\c2ccc(Cl)cc2)S1	0.71	i	i	i	6*	-12
O=C(CSc1nc2ccc(Nc3nc(N4CCOCC4)nc(N4CCOCC4)n3)cc2s1)Nc1ccccc1Cl	-0.07	i	i	i	i	-10
CC(C)(C)NC(=O)C(c1ccccn1)N(C(=O)C1CSC(=O)C1)c1ccccc1F (configuration not stated)	0.04	i	i	i	i	-6
COc1ccc(-n2nc([N+](=O)[O-])c(=NCCc3cccc(C)c3)n2O)cc1	0.48	i	i	i	i	-7
Cc1ccc(OCc2cc(C(=O)NCc3ccc(OC(F)(F)F)cc3)no2)cn1	-0.53	i	i	i	i	-2
CCN(CC)c1ccc(NC(=O)COC(=O)/C=C/c2nc3ccccc3s2)cc1	1.6	i	i	i	i	-11
Cc1csc(NC(=O)CSc2nc(=O)n(CCN(C)C)c3c2CCCC3)n1	-0.9	i	i	i	i	-12
Cc1cnc(C(=O)OCC(=O)c2ccc(Br)s2)cn1	0.59	i	i	i	i	-16
Cc1cc(C)nc(SCc2nnc(SCC(=O)Nc3nc(-c4ccccc4)cs3)n2-c2ccccc2)n1	0.06	i	i	i	i	6.5*
Cc1ccc(C)n1-n1cnc2sc3c(c2c1=O)CCC3	-0.5	i	i	i	i	-6
COc1cc(Cl)ccc1OCc1cc(C(=O)N(C)CC2CCCCO2)no1 (configuration not stated)	-4.5*	i	i	i	i	-8
CCCCN(C(=S)SC)C1CCS(=O)(=O)C1 (configuration not stated)	0.94	i	i	i	i	-11
COc1cccc(CN(C)C(=O)c2cc(COc3ccc(-n4cncn4)cc3)on2)c1	-1.4	i	i	i	i	-14
Cc1ccc[n+](CC(=O)Nc2ccc(Cl)c([N+](=O)[O-])c2)c1	0.4	i	i	i	i	-4
O=C(NC1CCS(=O)(=O)C1)c1cc(-c2ccccc2)nc2ccccc12 (configuration not stated)	0.35	i	i	i	i	-10
CSc1nc(SCC(=O)O)c2sc3nc(-c4ccccc4)c4c(c3c2n1)CCC4	2	i	i	10*	i	-13

High-throughput results (PubChem)
